Bioassay records (PubChem BioAssay)
The list is not random: actives were taken first. Their share in the collection is about 1.5%.
aDG glyco act = increases alpha dystroglycan glycosylation; Pro5-aDG cells, alpha-DG glycosylation AlphaScreen (IIH6); 0% Pro5, 100% B10-LARGE cell signal; activation, % at 10 µM; hit rate 0.22% among 360,000; AID 624168;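 active = activation of at least 8% versus controls, or a plate z-score of at least 8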;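 note: Pro5 are CHO cells carrying HIG-tagged alpha-DG that lacks glycosylation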
NR1D1 modulator = modulates human Rev-erb alpha binding to DNA | Rev-erbα–FITC-DNA binding, fluorescence polarization, 90 min | P20393 | hit rate 0.79% among 370,000 | activity, % at 10 µM;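 active = activity above about 14%, limit read from the data; passing the limit was not always enough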
Target sequence (P20393 whole entry, looked up): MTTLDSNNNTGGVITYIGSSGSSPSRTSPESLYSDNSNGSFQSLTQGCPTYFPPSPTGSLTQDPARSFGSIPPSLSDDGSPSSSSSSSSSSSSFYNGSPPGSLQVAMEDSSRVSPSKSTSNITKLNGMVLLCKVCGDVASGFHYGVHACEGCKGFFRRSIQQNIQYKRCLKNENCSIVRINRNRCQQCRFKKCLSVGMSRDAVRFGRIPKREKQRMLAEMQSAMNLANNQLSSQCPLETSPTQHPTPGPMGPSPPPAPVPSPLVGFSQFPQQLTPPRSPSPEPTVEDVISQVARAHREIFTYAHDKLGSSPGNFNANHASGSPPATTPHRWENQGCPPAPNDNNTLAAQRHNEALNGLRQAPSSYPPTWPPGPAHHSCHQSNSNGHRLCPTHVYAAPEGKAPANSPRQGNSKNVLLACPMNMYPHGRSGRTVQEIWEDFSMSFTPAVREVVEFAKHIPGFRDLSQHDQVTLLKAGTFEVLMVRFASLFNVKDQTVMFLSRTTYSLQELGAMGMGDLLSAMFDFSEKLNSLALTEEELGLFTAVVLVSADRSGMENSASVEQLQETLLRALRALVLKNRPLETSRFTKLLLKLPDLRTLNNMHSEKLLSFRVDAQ
CSN deneddyl inh = inhibitors of human CSN-mediated cullin deneddylation | Q92905 | Purified CSN, SCF-Nedd8-OG deneddylation, fluorescence polarization | inhibition, % at 12.5 µM | hit rate 0.38% among 360,000;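 active = pattern-corrected inhibition above about 35%, with an unprinted fluorescence ratio check between 0.5 and 1.5, limit read from the data, passing the limit was not always enough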
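assay system = purified human Csn5 enzyme expressed in HEK293T cells | amount = 0.24 nM enzyme | buffer or medium = Tris/NaCl/DTT buffer, pH 7.5 | reagent = 10 nM SCFSkp2-Nedd8OG | compound = one concentration, 12.5 µM, 0.25% DMSO | times = 90 min reaction at room temperature | signal = FP | read-out basis = % inhibition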
HNF4A DNA FP = change in binding of human HNF4 alpha to DNA | P41235 | HNF4a-FITC DNA binding, fluorescence polarization, 1 h | activity change, % at 10 µM | hit rate 0.3% among 360,000 | AID 1224865; in the data active = activity change above about 30%, passing the limit was not always enough
Of the large screens only hits and unclear results are named; the others gave an inactive call.

CC(=O)c1ccc(NCCCN2CCC(C(O)(c3ccccc3)c3ccccc3)CC2)cc1	none (no result: aDG glyco act, CSN deneddyl inh, HNF4A DNA FP)
C#CCOCCOCCOCCNc1nc(N2CCN(C(=O)[C@H](Cc3cc4ccccc4[nH]3)n3cc([C@@H](N)CC(C)C)nn3)CC2)nc(N2CCN(C(=O)[C@H](Cc3cc4ccccc4[nH]3)n3cc([C@@H](N)CC(C)C)nn3)CC2)n1	CSN deneddyl inh 50 (no result: NR1D1 modulator)
N#CCSc1ncnc2sc3c(c12)CCC3	CSN deneddyl inh 38
CC1(C)CC(NC(=O)c2cccc(S(=O)(=O)N(Cc3ccccc3)c3ccccc3)c2)CC(C)(C)N1	aDG glyco act 6.8
Nc1ccc2c(c1)C(=NO)c1cc([N+](=O)[O-])ccc1-2	HNF4A DNA FP 52
Cc1n[nH]c(=S)n1/N=C/c1ccccc1OCc1ccc(Cl)cc1	HNF4A DNA FP 51
CC1=CC2=NC(=O)/C(=C\c3cccn3CCOc3ccccc3C)C(=N)N2O1	none
CCC(=O)Nc1cccc(-c2cc3ccccc3oc2=O)c1	none
Cc1cc(N2CCCC2=O)cc(C)c1S(=O)(=O)NCCOc1ccc(C(C)(C)C)cc1	aDG glyco act 11
O=S(=O)(c1ccc(Cl)cc1)N1CCCc2ccccc21	none
CN[C@@H]1[C@H](OC2[C@H](O[C@H]3[C@H](O)[C@@H](O)[C@H](N=C(N)N)[C@@H](O)[C@@H]3N=C(N)N)O[C@@H](C)[C@]2(O)C=O)O[C@@H](CO)[C@H](O)[C@H]1O (stereo partly drawn)	none (no result: aDG glyco act, CSN deneddyl inh, HNF4A DNA FP)
Cc1ccc(NC(=O)COc2ccc(N(C)C(=O)C(C)(C)C)cc2)cc1S(=O)(=O)N1CCCCC1	aDG glyco act 4.6
CN(/N=C/c1c[nH]c2ccccc12)c1cnn(-c2ccc(F)c(Cl)c2)c(=O)c1Cl	CSN deneddyl inh 48, HNF4A DNA FP 64
C/C=C\C=C/C(=O)Nc1cccc(C2=NOC3(C2)C[C@@H](C(N)=O)N(C(=O)/C=C/C=C\C)C3)c1 (stereo partly drawn)	CSN deneddyl inh 64 (no result: NR1D1 modulator)
COc1ccc(NS(=O)(=O)c2ccc(C)c(NC(=O)CN3C(=O)NC4(CCCC4)C3=O)c2)cc1	CSN deneddyl inh 109
O=S(=O)(c1ccc(F)cc1)N1CCc2ccccc21	CSN deneddyl inh 48, HNF4A DNA FP 76
C[C@H]1[C@@H](OC(=O)NCc2ccc(Cl)c(Cl)c2)CC[C@@]23CCCN2C(=O)CCC[C@@H]13	none (no result: aDG glyco act, CSN deneddyl inh, HNF4A DNA FP)
COC(=O)c1cc(-c2ccccc2)sc1N	none
CCOc1ccc(CCNC(=O)COC(=O)CCC(=O)c2cccs2)cc1OCC	CSN deneddyl inh 38
C=C1C2CCC(C2)C1(C)C (stereo not drawn)	none (no result: aDG glyco act, CSN deneddyl inh, HNF4A DNA FP)
CC(C)CN1C(=O)C[C@@]2(C(=O)N(C)c3ccc(NC(=O)c4cc(F)ccc4F)cc32)C1c1ccccc1 (stereo partly drawn)	none (no result: aDG glyco act, CSN deneddyl inh, HNF4A DNA FP)
CCn1c(SCc2nc3sc(C(=O)O)c(C)c3c(=O)[nH]2)nnc1-c1ccc(Cl)cc1	none
C#CCN1C(C(=O)OC)CN(CCCCCC)CCS1(=O)=O (stereo not drawn)	none (no result: aDG glyco act, CSN deneddyl inh, HNF4A DNA FP)
CSCC[C@H](N)C(=O)O	none (no result: aDG glyco act, CSN deneddyl inh, HNF4A DNA FP)
Cc1[nH]c2ccccc2c1CCN(Cc1cccs1)C(=O)Nc1cccc2c1OCO2	none (no result: aDG glyco act, CSN deneddyl inh, HNF4A DNA FP)
C#CCOCCOCCOCCNc1nc(N2CCN(C(=O)CCCCCCCCCCNC(=O)[C@H](CCCCN)n3cc(C[C@@H](C)CC)nn3)CC2)nc(N2CCN(C(=O)CCCCCCCCCCNC(=O)[C@H](CCCCN)n3cc(C[C@@H](C)CC)nn3)CC2)n1	CSN deneddyl inh 106 (no result: NR1D1 modulator)
CC(C)C(C#CC1CC1)NCc1ccc2c(c1)OCO2 (stereo not drawn)	none (no result: aDG glyco act, CSN deneddyl inh, HNF4A DNA FP)
C#CCOCCOCCOCCNc1nc(N2CCN(C(=O)CCCCCCCCCCNC(=O)Cn3cc(CCCCCN)nn3)CC2)nc(N2CCN(C(=O)CCCCCCCCCCNC(=O)[C@H]([C@@H](C)CC)n3cc(CCCCCN)nn3)CC2)n1	CSN deneddyl inh 64, HNF4A DNA FP 52 (no result: NR1D1 modulator)
CCCN1CCc2c(sc(NC(=O)c3ccc(S(=O)(=O)N(C)c4ccccc4)cc3)c2C(N)=O)C1	HNF4A DNA FP 34 (no result: NR1D1 modulator)
Cc1[nH]c2ccc(C(=O)O)cc2c1C	none
CN(C)c1ccc(/C=C(\Cl)c2nc3ccccc3s2)cc1	HNF4A DNA FP 46 (no result: NR1D1 modulator)
COCCCN1C(=O)[C@H](CC(=O)N2CCCCC2)[C@]2(C(=O)OC)CCCCC=C12	none (no result: aDG glyco act, CSN deneddyl inh, HNF4A DNA FP)
CS(=O)(=O)c1ccc2nc(NC(=O)Nc3ccc(Cl)cc3)sc2c1	none
CC1(C)O[C@@H]2CC3C4C[C@H](F)C5=CC(=O)CC[C@]5(C)C4[C@@H](O)C[C@]3(C)[C@]2(C(=O)CO)O1 (stereo partly drawn)	none (no result: aDG glyco act, CSN deneddyl inh, HNF4A DNA FP)
CCCN(CCC)CC(O)Cn1cc(/C=C/C(=O)c2ccccc2)c2ccccc21 (stereo not drawn)	none
CC(C)(S)C(N)C(=O)O (stereo not drawn)	none (no result: aDG glyco act, CSN deneddyl inh, HNF4A DNA FP)
O=C(CCN1C(=O)/C(=C/c2ccc(Cl)cc2)SC1=S)Nc1cccc(C(=O)O)c1	none
O=C(NN1C(=O)/C(=C/c2cccs2)SC1=S)c1cccnc1	none
CCc1ccc2c(c1)C1(SC(NC(C)=O)=NN1C(C)=O)C(=O)N2CC (stereo not drawn)	CSN deneddyl inh 56
COc1ccc(NC(=O)CCc2nnc3ccc(NCc4ccc5c(c4)OCO5)nn23)cc1	CSN deneddyl inh 36
CC(=O)c1ccc(-c2ccccc2C2=CC(=O)CC(C)(C)C2=O)cc1	none (no result: aDG glyco act, CSN deneddyl inh, HNF4A DNA FP)
COc1ccc(Cn2c(/C=C/c3ccccc3)nc3ccccc32)cc1	none
Cc1ccc(S(=O)(=O)NCCC(=O)Oc2ccc3ccc(=O)oc3c2)cc1	CSN deneddyl inh 41
CCOc1cccc2cc(-c3nnc(NCc4ccc5c(c4)OCO5)s3)c(=O)oc12	CSN deneddyl inh 46, HNF4A DNA FP 52
CC(C)OC(=O)CCC/C=C\C[C@@H]1[C@@H](/C=C/[C@@H](O)COc2cccc(C(F)(F)F)c2)[C@H](O)C[C@@H]1O	none (no result: aDG glyco act, CSN deneddyl inh, HNF4A DNA FP)
O=C1C=C(Nc2cccnc2)c2ccccc2C1=O	none
Cc1ccc(NC(=O)CSc2nc3ccccc3c(=O)n2CCCN2CCCCC2)cc1C	aDG glyco act 8.3
COc1cc2cc3c(N)c(C(=O)NCc4ccco4)sc3nc2cc1OC	none (no result: NR1D1 modulator)
COc1ccc(-n2cc(COC(=O)NCCc3c[nH]c4ccccc34)nn2)cc1	none (no result: aDG glyco act, CSN deneddyl inh, HNF4A DNA FP)
COc1ccc(-c2csc(NC(=O)CCNC(=O)c3ccco3)n2)cc1	none
CCc1ccc(/C=C2\SC(=S)N(CCCC(=O)Nc3cc(C)on3)C2=O)cc1	none
O=C1S/C(=C/c2ccc(N3CCOCC3)o2)C(=O)N1Cc1ccc(F)cc1	none
CC(C)N1Cc2nnn(Cc3ccc(F)cc3)c2-c2cc(F)ccc2S1(=O)=O	none (no result: aDG glyco act, CSN deneddyl inh, HNF4A DNA FP)
COc1ccc(-n2nc3c(N4CCC(C(=O)NCc5ccccc5C)CC4)nnc(C)c3c2C)cc1	CSN deneddyl inh 117 (no result: NR1D1 modulator)
CC(C)C[C@H]1COc2cc(Br)ccc2S(=O)(=O)N1Cc1cn(Cc2ccc(C(F)(F)F)cc2)nn1	none (no result: aDG glyco act, CSN deneddyl inh, HNF4A DNA FP)
CCCCCCc1cc2cc(C(=O)NCc3ccccc3)c(=N)oc2cc1O	CSN deneddyl inh 54
O=C(N/N=C/c1ccc([N+](=O)[O-])s1)c1ccccc1Br	aDG glyco act 5.6
O=S(=O)(CC1NCc2cc(F)ccc21)NCc1ccccc1 (stereo not drawn)	none (no result: aDG glyco act, CSN deneddyl inh, HNF4A DNA FP)
CC(C)CN(CC(C)C)C1=N/C(=C\c2ccco2)C(=O)N1c1ccccc1	CSN deneddyl inh 39
C=CCNC(=O)Nc1ccc2c(c1)[C@]1(CC(=O)N(CC(C)C)C1c1ccccc1)C(=O)N2C (stereo partly drawn)	none (no result: aDG glyco act, CSN deneddyl inh, HNF4A DNA FP)
O=C(NCCCN1CCCCCC1)c1ccc(CS(=O)(=O)Cc2ccccc2F)o1	CSN deneddyl inh 97
S=C(Nc1ccccc1)OC1CCC12CCC(c1ccccc1)CC2 (stereo not drawn)	none (no result: aDG glyco act, CSN deneddyl inh, HNF4A DNA FP)
CCOC(=O)c1c(NC(=O)COC(=O)Cn2c(C)nc3ccccc32)sc2c1CCCC2	CSN deneddyl inh 43
CC1=CC(=C2N=C(c3ccccc3)OC2=O)C=C(C)O1	CSN deneddyl inh 62
O=C(Nc1ccc(-n2cnnn2)cc1)c1cn2ccccc2n1	CSN deneddyl inh 46
Cc1cc(OC(C)C(=O)NCc2cccnc2)c2c(C)c(C)c(=O)oc2c1 (stereo not drawn)	none
